Measured values reported in ChEMBL document CHEMBL3808372, “Identification of quinones as novel PIM1 kinase inhibitors” (Bioorg Med Chem Lett, 2016).

Experiments:
[1] = biological target: Serine/threonine-protein kinase PAK 2 (Homo sapiens) (UniProt Q13177); test: Inhibition of human PAK2 (151 to 525 amino acid residues) expressed in bacterial system assessed as enzyme activity at 10 uM by KINOMEScan assay; design: scale not given: the % may be the effect or the level left
Outline: (§1)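 Competition binding screen on a 100-kinase KINOMEscan panel, compound tested at a single 10 μM concentration. Primary binding read-out expressed as % Ctrl = (test compound signal − positive control signal)/(negative control signal − positive control signal) × 100, with lower values meaning stronger binding.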

[2] = biological target: Mitogen-activated protein kinase kinase kinase 4 (Homo sapiens) (UniProt Q9Y6R4); test: Inhibition of human MAP3K4 (1319 to 1608 amino acid residues) expressed in bacterial system assessed as enzyme activity at 10 uM by KINOMEScan assay; design: scale not given: the % may be the effect or the level left
Outline: (§2)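 Commercial KINOMEscan binding panel of 100 kinases, test compound at 10 μM. Results are primary-screen binding interactions expressed as % Ctrl = (test compound signal − positive control signal)/(negative control signal − positive control signal) × 100. Lower % Ctrl means stronger binding.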

[3] = biological target: Platelet-derived growth factor receptor alpha (Homo sapiens) (UniProt P16234); test: Inhibition of human PDGFRA (575 to 1002 amino acid residues) assessed as enzyme activity at 10 uM by KINOMEScan assay; design: scale not given: the % may be the effect or the level left; outline: as §2
[4] = biological target: MAP kinase-activated protein kinase 2 (Homo sapiens) (UniProt P49137); test: Inhibition of human MAPKAPK2 (48 to 345 amino acid residues) expressed in bacterial system assessed as enzyme activity at 10 uM by KINOMEScan assay; design: scale not given: the % may be the effect or the level left; outline: as §1
[5] = test system: Mast/stem cell growth factor receptor Kit (Homo sapiens), P10721 [V559D,T670I]; test: Inhibition of human KIT V559D/T670I mutant (545 to 952 amino acid residues) expressed in bacterial system assessed as enzyme activity at 10 uM by KINOMEScan assay; design: scale not given: the % may be the effect or the level left; outline: as §2
Chain of Mast/stem cell growth factor receptor Kit (Homo sapiens), P10721 [V559D,T670I] (P10721 whole entry V559D/T670I, the tested form may be a part): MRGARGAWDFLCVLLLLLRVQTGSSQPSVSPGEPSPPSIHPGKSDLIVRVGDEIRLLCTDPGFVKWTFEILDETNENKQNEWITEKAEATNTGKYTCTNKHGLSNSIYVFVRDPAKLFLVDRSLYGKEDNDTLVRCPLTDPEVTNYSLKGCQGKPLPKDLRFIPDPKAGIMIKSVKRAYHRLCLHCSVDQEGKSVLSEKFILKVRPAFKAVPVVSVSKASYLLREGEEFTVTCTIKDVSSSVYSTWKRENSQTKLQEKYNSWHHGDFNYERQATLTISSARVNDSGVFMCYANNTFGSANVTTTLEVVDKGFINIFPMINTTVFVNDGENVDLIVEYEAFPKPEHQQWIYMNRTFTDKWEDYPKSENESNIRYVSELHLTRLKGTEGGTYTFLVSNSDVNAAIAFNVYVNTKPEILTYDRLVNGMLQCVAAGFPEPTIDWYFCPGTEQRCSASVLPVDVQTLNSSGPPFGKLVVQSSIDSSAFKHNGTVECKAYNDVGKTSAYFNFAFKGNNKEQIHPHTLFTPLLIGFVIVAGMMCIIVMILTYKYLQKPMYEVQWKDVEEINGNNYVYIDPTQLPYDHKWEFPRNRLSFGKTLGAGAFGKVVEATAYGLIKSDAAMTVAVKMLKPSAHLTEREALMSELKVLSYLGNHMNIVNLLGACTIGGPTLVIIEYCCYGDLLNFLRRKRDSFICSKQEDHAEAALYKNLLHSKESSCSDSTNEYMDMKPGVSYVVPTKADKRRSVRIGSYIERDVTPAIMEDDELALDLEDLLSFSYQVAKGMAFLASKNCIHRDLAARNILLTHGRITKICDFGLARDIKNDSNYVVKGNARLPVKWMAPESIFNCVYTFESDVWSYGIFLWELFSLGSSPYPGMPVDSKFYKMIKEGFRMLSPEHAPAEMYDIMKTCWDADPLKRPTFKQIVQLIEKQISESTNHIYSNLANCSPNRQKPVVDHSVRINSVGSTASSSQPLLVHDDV

[6] = biological target: TGF-beta receptor type-1 (Homo sapiens) (UniProt P36897); test: Inhibition of human TGFBR1 (179 to 503 amino acid residues) expressed in bacterial system assessed as enzyme activity at 10 uM by KINOMEScan assay; design: scale not given: the % may be the effect or the level left; outline: as §2
[7] = biological target: Phosphatidylinositol 4-phosphate 3-kinase C2 domain-containing subunit beta (Homo sapiens) (UniProt O00750); test: Inhibition of human PIK3C2B (1 to 1634 amino acid residues) assessed as enzyme activity at 10 uM by KINOMEScan assay; design: scale not given: the % may be the effect or the level left; outline: as §2
[8] = biological target: Casein kinase I isoform delta (Homo sapiens) (UniProt P48730); test: Inhibition of full length human CSNK1D expressed in bacterial system assessed as enzyme activity at 10 uM by KINOMEScan assay system assessed as enzyme activity at 10 uM by KINOMEScan assay; design: scale not given: the % may be the effect or the level left; outline: as §1
[9] = biological target: 3-phosphoinositide-dependent protein kinase 1 (Homo sapiens) (UniProt O15530); test: Inhibition of full length human PDPK1 expressed in bacterial system assessed as enzyme activity at 10 uM by KINOMEScan assay; design: scale not given: the % may be the effect or the level left; outline: as §1
[10] = biological target: Mitogen-activated protein kinase 3 (Homo sapiens) (UniProt P27361); test: Inhibition of full length human ERK1 expressed in bacterial system assessed as enzyme activity at 10 uM by KINOMEScan assay; design: scale not given: the % may be the effect or the level left; outline: as §2
[11] = biological target: Mitogen-activated protein kinase 11 (Homo sapiens) (UniProt Q15759); test: Inhibition of full length human p38-beta expressed in bacterial system assessed as enzyme activity at 10 uM by KINOMEScan assay; design: scale not given: the % may be the effect or the level left; outline: as §1
[12] = biological target: Receptor tyrosine-protein kinase erbB-2 (Homo sapiens) (UniProt P04626); test: Inhibition of human ERBB2 (646 to 1225 amino acid residues) assessed as enzyme activity at 10 uM by KINOMEScan assay; design: scale not given: the % may be the effect or the level left; outline: as §1
[13] = biological target: RAC-beta serine/threonine-protein kinase (Homo sapiens) (UniProt P31751); test: Inhibition of human Akt2 expressed in bacterial system assessed as enzyme activity at 10 uM by KINOMEScan assay; design: scale not given: the % may be the effect or the level left; outline: as §2
Chain of RAC-beta serine/threonine-protein kinase (Homo sapiens) (P31751 whole entry): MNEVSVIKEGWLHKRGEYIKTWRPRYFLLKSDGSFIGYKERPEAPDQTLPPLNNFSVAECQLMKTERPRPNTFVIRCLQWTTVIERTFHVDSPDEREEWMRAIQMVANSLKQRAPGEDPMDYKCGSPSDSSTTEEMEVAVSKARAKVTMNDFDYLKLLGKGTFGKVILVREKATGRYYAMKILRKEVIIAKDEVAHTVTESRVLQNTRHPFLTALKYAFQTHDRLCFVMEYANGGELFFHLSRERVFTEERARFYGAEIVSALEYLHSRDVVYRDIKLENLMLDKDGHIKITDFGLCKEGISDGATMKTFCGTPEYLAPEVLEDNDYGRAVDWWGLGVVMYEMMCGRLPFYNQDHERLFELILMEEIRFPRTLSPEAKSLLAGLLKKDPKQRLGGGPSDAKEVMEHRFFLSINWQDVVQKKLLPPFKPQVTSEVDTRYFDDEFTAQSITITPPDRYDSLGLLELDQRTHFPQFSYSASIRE

[14] = biological target: Serine/threonine-protein kinase STK11 (Homo sapiens) (UniProt Q15831); test: Inhibition of full length human LKB1 expressed in bacterial system assessed as enzyme activity at 10 uM by KINOMEScan assay; design: scale not given: the % may be the effect or the level left; outline: as §2
Chain of Serine/threonine-protein kinase STK11 (Homo sapiens) (Q15831 whole entry): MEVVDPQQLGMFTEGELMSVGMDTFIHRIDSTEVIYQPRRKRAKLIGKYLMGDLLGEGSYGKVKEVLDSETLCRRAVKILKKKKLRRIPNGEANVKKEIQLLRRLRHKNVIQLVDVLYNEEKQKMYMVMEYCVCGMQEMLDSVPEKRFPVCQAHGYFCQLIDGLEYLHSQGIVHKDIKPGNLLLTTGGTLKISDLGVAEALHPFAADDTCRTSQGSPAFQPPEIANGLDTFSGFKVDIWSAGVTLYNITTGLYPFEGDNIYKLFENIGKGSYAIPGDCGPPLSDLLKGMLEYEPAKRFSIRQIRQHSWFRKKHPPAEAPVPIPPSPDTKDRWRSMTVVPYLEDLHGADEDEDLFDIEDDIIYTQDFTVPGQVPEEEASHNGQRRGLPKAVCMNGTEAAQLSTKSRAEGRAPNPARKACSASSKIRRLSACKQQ

[15] = biological target: Cyclin-dependent kinase 7 (Homo sapiens) (UniProt P50613); test: Inhibition of full length human CDK7 assessed as enzyme activity at 10 uM by KINOMEScan assay; design: scale not given: the % may be the effect or the level left; outline: as §1
[16] = biological target: Serine/threonine-protein kinase PLK1 (Homo sapiens) (UniProt P53350); test: Inhibition of human PLK1 (33 to 325 amino acid residues) assessed as enzyme activity at 10 uM by KINOMEScan assay; design: scale not given: the % may be the effect or the level left
Outline: (§3)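 Single-concentration competition binding screen (KINOMEscan) across a 100-kinase panel at 10 μM. Primary binding read-out is reported as % of control: (test signal − positive-control signal)/(negative-control signal − positive-control signal) × 100. Lower values indicate stronger binding.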

[17] = biological target: Cyclin-dependent kinase 11B (Homo sapiens) (UniProt P21127); test: Inhibition of human CDK11 (1 to 360 amino acid residues) assessed as enzyme activity at 10 uM by KINOMEScan assay expressed in bacterial system assessed as enzyme activity at 10 uM by KINOMEScan assay; design: scale not given: the % may be the effect or the level left; outline: as §2
[18] = biological target: Testis-specific serine/threonine-protein kinase 1 (Homo sapiens) (UniProt Q9BXA7); test: Inhibition of full length human TSSK1B expressed in bacterial system assessed as enzyme activity at 10 uM by KINOMEScan assay; design: scale not given: the % may be the effect or the level left; outline: as §1
[19] = biological target: Proto-oncogene tyrosine-protein kinase Src (Homo sapiens) (UniProt P12931); test: Inhibition of SRC (unknown origin)
Chain of Proto-oncogene tyrosine-protein kinase Src (Homo sapiens) (P12931 2-536 limits assumed): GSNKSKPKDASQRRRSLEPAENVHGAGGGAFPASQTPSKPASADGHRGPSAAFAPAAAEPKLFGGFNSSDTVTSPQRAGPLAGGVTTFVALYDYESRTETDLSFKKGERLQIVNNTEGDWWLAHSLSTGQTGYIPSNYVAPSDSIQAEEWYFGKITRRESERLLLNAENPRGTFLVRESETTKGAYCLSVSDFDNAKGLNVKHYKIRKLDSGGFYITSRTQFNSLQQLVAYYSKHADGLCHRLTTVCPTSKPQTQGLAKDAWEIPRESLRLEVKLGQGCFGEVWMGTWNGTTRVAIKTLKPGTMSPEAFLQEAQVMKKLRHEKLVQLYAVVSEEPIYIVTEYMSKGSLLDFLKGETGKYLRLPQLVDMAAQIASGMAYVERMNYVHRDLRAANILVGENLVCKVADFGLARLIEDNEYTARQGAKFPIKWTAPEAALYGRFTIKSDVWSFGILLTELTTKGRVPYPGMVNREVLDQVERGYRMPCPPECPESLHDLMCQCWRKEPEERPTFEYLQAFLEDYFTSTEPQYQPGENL

[20] = biological target: Death-associated protein kinase 1 (Homo sapiens) (UniProt P53355); test: Share of MOE computational kinase hits for DAPK
[21] = biological target: Serine/threonine-protein kinase pim-3 (Homo sapiens) (UniProt Q86V86); test: Inhibition of human PIM3 (16 to 317 amino acid residues) expressed in bacterial system assessed as enzyme activity at 10 uM by KINOMEScan assay; design: scale not given: the % may be the effect or the level left; outline: as §3
[22] = biological target: Mitogen-activated protein kinase kinase kinase 9 (Homo sapiens) (UniProt P80192); test: Inhibition of human MLK1 (88 to 426 amino acid residues) expressed in bacterial system assessed as enzyme activity at 10 uM by KINOMEScan assay; design: scale not given: the % may be the effect or the level left; outline: as §1
[23] = biological target: Glycogen synthase kinase-3 beta (Homo sapiens) (UniProt P49841); test: Inhibition of full length human GSK3B assessed as enzyme activity at 10 uM by KINOMEScan assay; design: scale not given: the % may be the effect or the level left; outline: as §1
Chain of Glycogen synthase kinase-3 beta (Homo sapiens) (P49841 whole entry, looked up): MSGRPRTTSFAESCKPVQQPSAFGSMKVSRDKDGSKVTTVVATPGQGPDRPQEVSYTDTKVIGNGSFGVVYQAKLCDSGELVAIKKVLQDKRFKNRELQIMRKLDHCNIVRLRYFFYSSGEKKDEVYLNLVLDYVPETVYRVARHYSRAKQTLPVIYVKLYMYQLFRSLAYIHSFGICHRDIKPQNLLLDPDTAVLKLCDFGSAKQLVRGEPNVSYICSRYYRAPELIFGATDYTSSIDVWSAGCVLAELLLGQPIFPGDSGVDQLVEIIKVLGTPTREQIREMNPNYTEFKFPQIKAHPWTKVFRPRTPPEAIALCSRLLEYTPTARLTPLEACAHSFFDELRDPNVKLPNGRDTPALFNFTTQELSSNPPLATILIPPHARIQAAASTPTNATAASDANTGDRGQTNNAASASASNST

[24] = biological target: Serine/threonine-protein kinase pim-3 (Homo sapiens) (UniProt Q86V86); test: Inhibition of PIM3 (unknown origin)
[25] = biological target: Serine/threonine-protein kinase B-raf (Homo sapiens) (UniProt P15056); test: Inhibition of human BRAF (429 to 741 amino acid residues) assessed as enzyme activity at 10 uM by KINOMEScan assay; design: scale not given: the % may be the effect or the level left; outline: as §1
[26] = biological target: MAP/microtubule affinity-regulating kinase 3 (Homo sapiens) (UniProt P27448); test: Inhibition of full length human MARK3 expressed in bacterial system assessed as enzyme activity at 10 uM by KINOMEScan assay; design: scale not given: the % may be the effect or the level left; outline: as §2
Chain of MAP/microtubule affinity-regulating kinase 3 (Homo sapiens) (P27448 whole entry, looked up, the tested form may be a part): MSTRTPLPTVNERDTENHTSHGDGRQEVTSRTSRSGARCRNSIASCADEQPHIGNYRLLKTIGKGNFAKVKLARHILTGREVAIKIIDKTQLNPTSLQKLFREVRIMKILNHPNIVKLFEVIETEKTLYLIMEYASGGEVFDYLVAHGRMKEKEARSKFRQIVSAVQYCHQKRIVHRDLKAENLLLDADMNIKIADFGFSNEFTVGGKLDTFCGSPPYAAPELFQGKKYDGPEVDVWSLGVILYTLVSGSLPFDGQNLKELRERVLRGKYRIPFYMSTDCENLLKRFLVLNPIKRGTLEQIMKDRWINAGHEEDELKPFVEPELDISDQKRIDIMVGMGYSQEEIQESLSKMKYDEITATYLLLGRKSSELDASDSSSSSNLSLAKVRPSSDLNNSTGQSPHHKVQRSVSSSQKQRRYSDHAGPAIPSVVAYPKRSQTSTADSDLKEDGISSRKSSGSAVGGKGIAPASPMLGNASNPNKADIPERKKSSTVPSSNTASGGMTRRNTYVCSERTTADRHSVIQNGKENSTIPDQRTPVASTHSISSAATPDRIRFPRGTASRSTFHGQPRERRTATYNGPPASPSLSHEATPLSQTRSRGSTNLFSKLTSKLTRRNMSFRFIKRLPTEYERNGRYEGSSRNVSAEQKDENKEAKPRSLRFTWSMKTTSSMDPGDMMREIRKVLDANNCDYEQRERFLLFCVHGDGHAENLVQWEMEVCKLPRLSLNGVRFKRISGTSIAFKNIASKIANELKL

[27] = biological target: Mitogen-activated protein kinase 10 (Homo sapiens) (UniProt P53779); test: Inhibition of human JNK3 (28 to 422 amino acid residues) assessed as enzyme activity at 10 uM by KINOMEScan assay; design: scale not given: the % may be the effect or the level left; outline: as §1
Chain of Mitogen-activated protein kinase 10 (Homo sapiens) (P53779 whole entry, the tested form may be a part): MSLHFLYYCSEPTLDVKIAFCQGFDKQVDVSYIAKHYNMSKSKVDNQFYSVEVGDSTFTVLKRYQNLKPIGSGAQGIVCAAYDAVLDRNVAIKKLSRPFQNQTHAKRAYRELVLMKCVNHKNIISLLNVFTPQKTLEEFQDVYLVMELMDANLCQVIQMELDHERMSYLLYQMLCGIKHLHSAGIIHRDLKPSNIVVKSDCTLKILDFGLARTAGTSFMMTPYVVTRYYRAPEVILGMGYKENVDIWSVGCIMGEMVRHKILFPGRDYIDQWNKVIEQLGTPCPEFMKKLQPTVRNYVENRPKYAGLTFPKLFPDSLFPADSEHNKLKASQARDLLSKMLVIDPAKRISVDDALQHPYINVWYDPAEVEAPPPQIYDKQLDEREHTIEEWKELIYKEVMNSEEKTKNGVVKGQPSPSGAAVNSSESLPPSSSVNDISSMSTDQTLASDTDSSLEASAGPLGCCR

Chain of Serine/threonine-protein kinase PAK 2 (Homo sapiens) (Q13177 whole entry, the tested form may be a part): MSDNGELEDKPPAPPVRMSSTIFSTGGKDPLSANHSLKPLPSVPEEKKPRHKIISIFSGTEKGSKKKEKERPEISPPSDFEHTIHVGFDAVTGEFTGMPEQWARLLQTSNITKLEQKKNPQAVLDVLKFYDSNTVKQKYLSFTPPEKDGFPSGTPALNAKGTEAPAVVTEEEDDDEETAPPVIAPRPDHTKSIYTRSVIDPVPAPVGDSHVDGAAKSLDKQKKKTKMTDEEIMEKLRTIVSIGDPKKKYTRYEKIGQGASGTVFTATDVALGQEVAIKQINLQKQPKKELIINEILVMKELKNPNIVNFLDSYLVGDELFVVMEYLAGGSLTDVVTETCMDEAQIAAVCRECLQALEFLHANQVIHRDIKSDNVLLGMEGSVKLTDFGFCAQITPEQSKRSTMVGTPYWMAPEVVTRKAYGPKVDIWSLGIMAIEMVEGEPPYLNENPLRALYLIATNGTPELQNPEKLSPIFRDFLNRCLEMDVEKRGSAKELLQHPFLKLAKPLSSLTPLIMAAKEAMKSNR

For `O=C1C2=C(C(=O)c3c(O)ccc(O)c31)[C@@H](O)[C@@H](O)[C@@H](O)C2`, which Activity [1] is on record?
The Activity was 57%.

What about the Activity [2] of the same compound?
The Activity was 100%.

What about the Activity [3] of the same compound?
The Activity was 100%.

And the Activity [4]?
Its Activity is 93%.

And the Activity [5]?
Its Activity is 86%.

What about the Activity [6] of the same compound?
The Activity was 100%.

What about the Activity [7] of the same compound?
The Activity was 100%.

And the Activity [8]?
The Activity was 30%.

And the Activity [9]?
Its Activity is 87%.

And the Activity [10]?
The Activity was 100%.

And the Activity [11]?
Its Activity is 92%.

What about the Activity [12] of the same compound?
Its Activity is 93%.

What about the Activity [13] of the same compound?
Its Activity is 100%.

And the Activity [14]?
Its Activity is 100%.

And the Activity [15]?
Its Activity is 88%.

And the Activity [16]?
The Activity was 96%.

What about the Activity [17] of the same compound?
Its Activity is 86%.

What about the Activity [18] of the same compound?
Its Activity is 89%.

And the % of MOE kinase hits [19]?
The % of MOE kinase hits was 14%.

And the % of MOE kinase hits [20]?
The % of MOE kinase hits was 7%.

And the Activity [21]?
Its Activity is 36%.

And the Activity [22]?
The Activity was 99%.

And the Activity [23]?
Its Activity is 85%.

And the % of MOE kinase hits [24]?
Its % of MOE kinase hits is 29%.

What about the Activity [25] of the same compound?
Its Activity is 87%.

And the Activity [26]?
The Activity was 100%.

What about the Activity [27] of the same compound?
The Activity was 76%.
